Active and inactive are the calls of the source. No cut-off for these calls is given here. Where a SMILES comes first, the peptide text is derived from it. The star is where a group is joined. Boc = CC(C)(C)OC(=O)*; X1 = c1ccc(O*)cc1

The target of assay [1] is T1, Human rhinovirus A protease (Human rhinovirus sp.) (UniProt Q4U254).
T1 sequence (whole entry): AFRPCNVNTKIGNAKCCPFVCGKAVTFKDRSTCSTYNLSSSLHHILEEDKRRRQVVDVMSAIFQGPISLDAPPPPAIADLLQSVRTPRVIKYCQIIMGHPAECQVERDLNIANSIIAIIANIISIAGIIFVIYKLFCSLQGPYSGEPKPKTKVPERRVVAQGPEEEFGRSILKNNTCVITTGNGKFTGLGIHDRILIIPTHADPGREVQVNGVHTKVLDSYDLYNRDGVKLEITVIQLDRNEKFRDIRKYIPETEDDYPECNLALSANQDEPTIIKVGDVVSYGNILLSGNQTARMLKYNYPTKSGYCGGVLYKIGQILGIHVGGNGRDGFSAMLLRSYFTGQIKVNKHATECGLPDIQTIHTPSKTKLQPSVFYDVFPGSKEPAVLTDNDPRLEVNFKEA
The assay can be described thus: Inhibitory activity against human rhinovirus 3C protease at a concentration of 150 uM (HRV-14 3Cpro). In a few lines: (§1)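 HRV-14 3C protease (0.75-3.3 µM) was preincubated with compound in 25 mM HEPES, 150 mM NaCl, 1 mM EDTA, pH 7.5, at 28-30 °C. Aliquots were taken periodically and diluted 13-fold into buffer containing 250 µM EALFQ-pNA, and absorbance was read at 405 nm. Activity is expressed relative to a no-inhibitor control, with the earliest point taken about 10-15 s after mixing.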

Assay [2] concerns the target T1, Human rhinovirus A protease (Human rhinovirus sp.). Briefly: Inhibitory activity against human rhinovirus 3C protease (HRV-14 3Cpro); Inactive. In a few lines: as §1
For assay [3] the target is unchanged. The assay can be described thus: Inhibitory activity against human rhinovirus 3C protease (HRV-14 3Cpro) at a concentration of 100 uM after 60 min of incubation. Also noted: scale not given: the % may be the effect or the level left. The essentials:
as §1

Assay [4] has the same target. The assay can be described thus: Inhibitory activity against human rhinovirus 3C protease (HRV-14 3Cpro) at a concentration of 100 uM after 75 min of incubation. Also noted: scale not given: the % may be the effect or the level left. The essentials: as §1
Assay [5] has the same target. The assay can be described thus: Inhibitory activity against human rhinovirus 3C protease (HRV-14 3Cpro) at a concentration of 150 uM. Also noted: scale not given: the % may be the effect or the level left. In a few lines:
as §1

For assay [6] the target is unchanged. The assay can be described thus: Inhibitory activity against human rhinovirus 3C protease (HRV-14 3Cpro) at a concentration of 150 uM after 110 min of incubation. Also noted: scale not given: the % may be the effect or the level left. In a few lines: as §1
Assay [7] shares this target. The assay can be described thus: Inhibitory activity against human rhinovirus 3C protease (HRV-14 3Cpro) at a concentration of 150 uM after 15 min of incubation. More on the design: scale not given: the % may be the effect or the level left. The essentials: as §1
Assay [8] shares this target. The assay can be described thus: Inhibitory activity against human rhinovirus 3C protease (HRV-14 3Cpro) at a concentration of 100 uM. Also noted: scale not given: the % may be the effect or the level left. In a few lines:
as §1

For assay [9] the target is unchanged. The assay can be described thus: Inhibitory activity against human rhinovirus 3C protease (HRV-14 3Cpro) at a concentration of 100 uM after 110 min of incubation. More on the design: scale not given: the % may be the effect or the level left. The essentials: as §1
The target is the same in assay [10]. Briefly: Inhibitory activity against human rhinovirus 3C protease (HRV-14 3Cpro) at a concentration of 100 uM after 15 min of incubation. More on the design: scale not given: the % may be the effect or the level left. The essentials:
as §1

Assay [11] has the same target. The assay can be described thus: Inhibitory activity against human rhinovirus 3C protease (HRV-14 3Cpro) at a concentration of 100 uM after 30 min of incubation. Also noted: scale not given: the % may be the effect or the level left. In a few lines: as §1
The target is the same in assay [12]. The assay can be described thus: Inhibitory activity against human rhinovirus 3C protease (HRV-14 3Cpro) at a concentration of 100 uM after 45 min of incubation. More on the design: scale not given: the % may be the effect or the level left. The essentials:
as §1

The target is the same in assay [13]. The assay can be described thus: Inhibitory activity against human rhinovirus 3C protease (HRV-14 3Cpro) at a concentration of 50 uM. Also noted: scale not given: the % may be the effect or the level left. In a few lines: as §1
The target is the same in assay [14]. The assay can be described thus: Inhibitory activity against human rhinovirus 3C protease (HRV-14 3Cpro) at a concentration of 50 uM after 15 min of incubation. More on the design: scale not given: the % may be the effect or the level left. The essentials: as §1
Assay [15] has the same target. The assay can be described thus: Inhibitory activity against human rhinovirus 3C protease (HRV-14 3Cpro) at a concentration of 50 uM after 30 min of incubation. More on the design: scale not given: the % may be the effect or the level left. In a few lines: as §1
Assay [16] shares this target. The assay can be described thus: Inhibitory activity against human rhinovirus 3C protease (HRV-14 3Cpro) at a concentration of 50 uM after 45 min of incubation. More on the design: scale not given: the % may be the effect or the level left. In a few lines: as §1
Assay [17] has the same target. Briefly: Inhibitory activity against human rhinovirus 3C protease (HRV-14 3Cpro) at a concentration of 150 uM after 30 min of incubation. More on the design: scale not given: the % may be the effect or the level left. The essentials: as §1
Assay [18] shares this target. Briefly: Inhibitory activity against human rhinovirus 3C protease (HRV-14 3Cpro) at a concentration of 150 uM after 60 min of incubation. More on the design: scale not given: the % may be the effect or the level left. The essentials: as §1
Assay [19] shares this target. Briefly: Inhibitory activity against human rhinovirus 3C protease (HRV-14 3Cpro) at a concentration of 150 uM after 75 min of incubation. Also noted: scale not given: the % may be the effect or the level left. The essentials: as §1
For assay [20] the target is unchanged. Briefly: Inhibitory activity against human rhinovirus 3C protease (HRV-14 3Cpro) at a concentration of 150 uM after 90 min of incubation. Also noted: scale not given: the % may be the effect or the level left. The essentials: as §1

In the case of `CC(C)C[C@H](NC(=O)[C@@H](NC(=O)OC(C)(C)C)C(C)C)C(=O)N[C@@H](Cc1ccccc1)C(=O)NCC(=O)Oc1ccccc1` (Boc-VLFG-X1), the k in assay [1] was 0.009 min⁻¹.
With `CC(C)C[C@H](NC(=O)[C@@H](NC(=O)OC(C)(C)C)C(C)C)C(=O)N[C@@H](Cc1ccccc1)C(=O)NN(CCC(N)=O)C(=O)OCC(Cl)(Cl)Cl`, the outcome in [2] was inactive.
Same read-out and setting: in the case of `CC(C)(C)OC(=O)N[C@@H](Cc1ccccc1)C(=O)NN(CCC(N)=O)C(=O)Oc1ccccc1` it was “inactive”; in that of `CC(C)C[C@H](NC(=O)[C@@H](NC(=O)OC(C)(C)C)C(C)C)C(=O)N[C@@H](Cc1ccccc1)C(=O)NN(CCC(N)=O)C(=O)OCc1ccccc1`, “inactive”.
Regarding `CC(C)C[C@H](NC(=O)[C@@H](NC(=O)OC(C)(C)C)C(C)C)C(=O)N[C@@H](Cc1ccccc1)C(=O)NN(CCC(N)=O)C(=O)Oc1ccccc1`, the Activity stood at 90% in [3]; 95% in assay [4]; 5% in assay [5]; 85% in [6]; 10% in assay [7]; 18% in assay [8]. Further, the Activity stood at 95% in [9]; 18% in assay [10]; 28% in assay [11]; 62% in [12]; 23% in assay [13]; 40% in assay [14]. Further, the Activity amounted to 75% in assay [15]; 85% in assay [16]; 13% in assay [17]; 20% in [18]; 45% in [19]; 70% in [20].

Source of the values: ChEMBL document CHEMBL1131948, “Design, synthesis, and evaluation of azapeptides as substrates and inhibitors for human rhinovirus 3C protease” (Bioorg Med Chem Lett, 1999).
